From ChEMBL document CHEMBL4028907, “Semisynthesis and Biological Evaluation of Xanthone Amphiphilics as Selective, Highly Potent Antifungal Agents to Combat Fungal Resistance” (J Med Chem, 2017)
In brackets after ≈: the same amount, converted by molar mass.

Tests used:
[1] = tested on: Candida albicans; assay: Antifungal activity against Candida albicans ATCC 10231 after 24 hrs by two fold serial dilution method; type: functional; settings: ATCC 10231, 24 h
Outline: (§1)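 Candida grown on Sabouraud dextrose agar at 35 °C for 24 h, adjusted to ~5×10^3 CFU/mL. Two-fold dilutions from 100 to 0.78 μg/mL in Sabouraud dextrose broth, incubated at 35 °C for 24 h. MIC is the lowest concentration inhibiting growth by eye and by OD600. CLSI-based with minor modifications.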

[2] = tested on: Candida albicans; assay: Antifungal activity against drug resistant Candida albicans DF2672R after 24 hrs by two fold serial dilution method; type: functional; outline: as §1
[3] = Selectivity index, ratio of HC50 for New Zealand white rabbit RBC to MIC for Candida albicans ATCC 10231
[4] = tested on: Staphylococcus aureus; assay: Antibacterial activity against Staphylococcus aureus DM4001R by two fold serial dilution method; type: functional
Outline: (§2)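 Broth microdilution (CLSI, minor modifications) in Sabouraud dextrose, Mueller−Hinton or RPMI 1640 broth; two-fold serial dilutions of compound from stock to final 100 to 0.78 μg/mL. MIC taken as lowest concentration giving no visible growth.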

[5] = tested on: Bacillus cereus; assay: Antibacterial activity against Bacillus cereus ATCC11778 by two fold serial dilution method; type: functional; outline: as §2
[6] = tested on: Klebsiella pneumoniae; assay: Antibacterial activity against Klebsiella pneumoniae DM4299 by two fold serial dilution method; type: functional; outline: as §2
[7] = tested on: Pseudomonas aeruginosa; assay: Antibacterial activity against Pseudomonas aeruginosa DM23155 by two fold serial dilution method; type: functional; outline: as §2
[8] = tested on: Staphylococcus aureus; assay: Antibacterial activity against methicillin resistant Staphylococcus aureus DM21455 by two fold serial dilution method; type: functional
Outline: (§3)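 Broth microdilution per CLSI guidelines with minor modifications, run in Mueller−Hinton broth; MIC is the lowest concentration giving no visible growth.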

[9] = tested on: Staphylococcus aureus; assay: Antibacterial activity against methicillin resistant Staphylococcus aureus DM9808R by two fold serial dilution method; type: functional; outline: as §3
[10] = Dissociation constant, pKa of compound; type: physicochemical
[11] = tested on: Candida albicans; assay: Antifungal activity against Candida albicans DF1976R after 24 hrs by two fold serial dilution method; type: functional; outline: as §1
[12] = tested on: Candida albicans; assay: Antifungal activity against Candida albicans ATCC90028 after 24 hrs by two fold serial dilution method; type: functional; settings: ATCC90028, 24 h; outline: as §1
[13] = tested on: Candida albicans; assay: Antifungal activity against Candida albicans ATCC24433 after 24 hrs by two fold serial dilution method; type: functional; settings: ATCC24433, 24 h; outline: as §1
[14] = tested on: Candida albicans; assay: Antifungal activity against Candida albicans ATCC11651 after 24 hrs by two fold serial dilution method; type: functional; settings: ATCC11651, 24 h; outline: as §1

Row | SMILES | MIC [1] [µg/mL] | MIC [2] [µg/mL] | Selectivity Index [3] | also measured
1 | CCCNCC(O)COc1cc2oc3cc(OCC(O)CNCCC)c(OC)c(CC=C(C)C)c3c(=O)c2c(O)c1CC=C(C)C (configuration not stated) | 6.25 (≈ 9.75 µM) | 6.25 (≈ 9.75 µM) | 11.6 | 
2 | CCCCCCNCC(O)COc1cc2oc3cc(OCC(O)CNCCCCCC)c(OC)c(CC=C(C)C)c3c(=O)c2c(O)c1CC=C(C)C (configuration not stated) | 12.5 (≈ 17.2 µM) | 12.5 (≈ 17.2 µM) | 27.5 | 
3 | COc1c(OCC(O)CNC2CCCCCCC2)cc2oc3cc(OCC(O)CNC4CCCCCCC4)c(CC=C(C)C)c(O)c3c(=O)c2c1CC=C(C)C (configuration not stated) | 6.25 (≈ 8.04 µM) | 6.25 (≈ 8.04 µM) | 29.7 | 
4 | COC(=O)[C@H](CCCNC(=N)N)NC(=O)[C@H](CCCNC(=N)N)NC(=O)COc1cc2oc3cc(OCC(=O)N[C@@H](CCCNC(=N)N)C(=O)N[C@@H](CCCNC(=N)N)C(=O)OC)c(OC)c(CC=C(C)C)c3c(=O)c2c(O)c1CC=C(C)C | 6.25 (≈ 5.3 µM) | 12.5 (≈ 10.6 µM) | 22.2 to 44.4 | 
5 | CCC(C)n1ncn(-c2ccc(N3CCN(c4ccc(OCC5COC(Cn6cncn6)(c6ccc(Cl)cc6Cl)O5)cc4)CC3)cc2)c1=O (configuration not stated) [ITRACONAZOLE] |  | 6.25 (≈ 8.86 µM) |  | 
6 | CN(C/C=C/C#CC(C)(C)C)Cc1cccc2ccccc12 [TERBINAFINE] |  | 3.13 (≈ 10.7 µM) |  | 
7 | CC[C@@H]([C@H](C)O)n1ncn(-c2ccc(N3CCN(c4ccc(OC[C@@H]5CO[C@@](Cn6cncn6)(c6ccc(F)cc6F)C5)cc4)CC3)cc2)c1=O [POSACONAZOLE] |  | 12.5 (≈ 17.8 µM) |  | 
8 | CCCCCCN(CCCCCC)CC(O)COc1cc2oc3cc(OCC(O)CN(CCCCCC)CCCCCC)c(OC)c(CC=C(C)C)c3c(=O)c2c(O)c1CC=C(C)C (configuration not stated) | 12.5 (≈ 14 µM) | 12.5 (≈ 14 µM) | > 32 | 
9 | COc1c(OCC(O)CN(C)Cc2ccccc2)cc2oc3cc(OCC(O)CN(C)Cc4ccccc4)c(CC=C(C)C)c(O)c3c(=O)c2c1CC=C(C)C (configuration not stated) | 12.5 (≈ 16.3 µM) | 6.25 (≈ 8.17 µM) | > 32 | 
10 | CCN(CC)CC(O)COc1cc2oc3cc(OCC(O)CN(CC)CC)c(OC)c(CC=C(C)C)c3c(=O)c2c(O)c1CC=C(C)C (configuration not stated) | 6.25 (≈ 9.34 µM) | 6.25 (≈ 9.34 µM) | 5.6 | MIC [4]: 1.56 to 3.13 µg/mL (≈ 2.33 to 4.68 µM); MIC [5]: 1.56 to 3.13 µg/mL (≈ 2.33 to 4.68 µM); MIC [6]: 25 to 50 µg/mL (≈ 37.4 to 74.8 µM); MIC [7]: 25 to 50 µg/mL (≈ 37.4 to 74.8 µM); MIC [8]: 1.56 to 3.13 µg/mL (≈ 2.33 to 4.68 µM); MIC [9]: 1.56 to 3.13 µg/mL (≈ 2.33 to 4.68 µM)
11 | COc1c(OCC(O)CN2CCNCC2)cc2oc3cc(OCC(O)CN4CCNCC4)c(CC=C(C)C)c(O)c3c(=O)c2c1CC=C(C)C (configuration not stated) | 12.5 (≈ 18 µM) | 12.5 (≈ 18 µM) | 2.6 | pKa [10]: 9.55
12 | COc1c(OCC(O)CN2CCCC2)cc2oc3cc(OCC(O)CN4CCCC4)c(CC=C(C)C)c(O)c3c(=O)c2c1CC=C(C)C (configuration not stated) | 6.25 (≈ 9.4 µM) | 6.25 (≈ 9.4 µM) | 4.2 | pKa [10]: 11.3
13 | COc1c(OCC(=O)N[C@@H](CCCNC(=N)N)C(=O)OC(C)(C)C)cc2oc3cc(OCC(=O)N[C@@H](CCCNC(=N)N)C(=O)OC(C)(C)C)c(CC=C(C)C)c(O)c3c(=O)c2c1CC=C(C)C | 12.5 (≈ 13.1 µM) | 6.25 (≈ 6.57 µM) | 6.3 to 12.6 | 
14 | COc1c(OCC(O)CNCCNC(=N)N)cc2oc3cc(OCC(O)CNC(=N)N)c(CC=C(C)C)c(O)c3c(=O)c2c1CC=C(C)C (configuration not stated) | 6.25 (≈ 9.14 µM) | 6.25 (≈ 9.14 µM) | 8.6 | 
15 | COc1c(OCC(O)CN2CCOCC2)cc2oc3cc(OCC(O)CN4CCOCC4)c(CC=C(C)C)c(O)c3c(=O)c2c1CC=C(C)C (configuration not stated) | 6.25 (≈ 8.97 µM) | 6.25 (≈ 8.97 µM) | > 64 | 
16 | COc1c(OCC(O)CN(C)C)cc2oc3cc(OCC(O)CN(C)C)c(CC=C(C)C)c(O)c3c(=O)c2c1CC=C(C)C (configuration not stated) | 6.25 (≈ 10.2 µM) | 6.25 (≈ 10.2 µM) | 4.8 | 
17 | COc1c(OCC(O)CN2CCCCC2)cc2oc3cc(OCC(O)CN4CCCCC4)c(CC=C(C)C)c(O)c3c(=O)c2c1CC=C(C)C (configuration not stated) | 6.25 (≈ 9.02 µM) | 6.25 (≈ 9.02 µM) | 5.1 | pKa [10]: 11.2
18 | COC(=O)[C@H](CCCNC(=N)N)NC(=O)COc1cc2oc3cc(OCC(=O)N[C@@H](CCCNC(=N)N)C(=O)OC)c(OC)c(CC=C(C)C)c3c(=O)c2c(O)c1CC=C(C)C | 6.25 (≈ 7.21 µM) | 6.25 (≈ 7.21 µM) | 37.1 | 

Row | SMILES | MIC [1] [µg/mL] | MIC [2] [µg/mL] | Selectivity Index [3] | also measured
19 | COc1c(OCC(O)CNCCN)cc2oc3cc(OCC(O)CNCCN)c(CC=C(C)C)c(O)c3c(=O)c2c1CC=C(C)C (configuration not stated) | 6.25 (≈ 9.72 µM) | 12.5 (≈ 19.4 µM) | 2.4 to 4.8 | 
20 | COc1c(OCC(O)CN)cc2oc3cc(OCC(O)CN)c(CC=C(C)C)c(O)c3c(=O)c2c1CC=C(C)C (configuration not stated) | 6.25 (≈ 11.2 µM) | 6.25 (≈ 11.2 µM) | 7.9 | pKa [10]: 10.5
21 | COc1c(OCC(O)Cn2ccnc2)cc2oc3cc(OCC(O)Cn4ccnc4)c(CC=C(C)C)c(O)c3c(=O)c2c1CC=C(C)C (configuration not stated) | 12.5 (≈ 19 µM) | 12.5 (≈ 19 µM) | > 32 | 
22 | COc1c(OCC(O)CNCc2ccc(F)cc2)cc2oc3cc(OCC(O)CNCc4ccc(F)cc4)c(CC=C(C)C)c(O)c3c(=O)c2c1CC=C(C)C (configuration not stated) | 6.25 (≈ 8.09 µM) | 6.25 (≈ 8.09 µM) | > 64 | 
23 | COc1c(OCC(O)CNCCNCCNCCN)cc2oc3cc(OCC(O)CNCCNCCNCCN)c(CC=C(C)C)c(O)c3c(=O)c2c1CC=C(C)C (configuration not stated) | 12.5 (≈ 15.3 µM) | 25 (≈ 30.7 µM) | 14.9 to 29.8 | 
24 | CCCCN(C)CC(O)COc1cc2oc3cc(OCC(O)CN(C)CCCC)c(OC)c(CC=C(C)C)c3c(=O)c2c(O)c1CC=C(C)C (configuration not stated) | 3.13 (≈ 4.49 µM) | 3.13 (≈ 4.49 µM) | 15.5 | MIC [11]: 3.13 µg/mL (≈ 4.49 µM); MIC [12]: 3.13 µg/mL (≈ 4.49 µM); MIC [13]: 6.25 µg/mL (≈ 8.97 µM); MIC [14]: 6.25 µg/mL (≈ 8.97 µM)
25 | CCCCCCCCNCC(O)COc1cc2oc3cc(OCC(O)CNCCCCCCCC)c(OC)c(CC=C(C)C)c3c(=O)c2c(O)c1CC=C(C)C (configuration not stated) | > 50 | > 50 |  | 
26 | COc1c(OCC(O)CNCCNCCN)cc2oc3cc(OCC(O)CNCCNCCN)c(CC=C(C)C)c(O)c3c(=O)c2c1CC=C(C)C (configuration not stated) | 6.25 (≈ 8.57 µM) | 12.5 (≈ 17.1 µM) | 13.2 to 26.4 | 
27 | CCCC[N+](C)(CCCC)CC(O)COc1cc2oc3cc(OCC(O)C[N+](C)(CCCC)CCCC)c(OC)c(CC=C(C)C)c3c(=O)c2c(O)c1CC=C(C)C.[I-].[I-] (configuration not stated) | 6.25 | 6.25 | 5.3 | 
28 | COc1c(OCC(O)CNC(CO)(CO)CO)cc2oc3cc(OCC(O)CNC(CO)(CO)CO)c(CC=C(C)C)c(O)c3c(=O)c2c1CC=C(C)C (configuration not stated) | 6.25 (≈ 8.17 µM) | 6.25 (≈ 8.17 µM) | 3.9 | 
29 | COc1c(O)cc2oc3cc(O)c(CC=C(C)C)c(O)c3c(=O)c2c1CC=C(C)C [MANGOSTIN] | > 50 | > 50 | < 0.2 | 
30 | C[C@@H]1[C@H](O)[C@@H](C)/C=C/C=C/C=C/C=C/C=C/C=C/C=C/[C@H](O[C@@H]2O[C@H](C)[C@@H](O)[C@H](N)[C@@H]2O)C[C@@H]2O[C@](O)(C[C@@H](O)C[C@@H](O)[C@H](O)CC[C@@H](O)C[C@@H](O)CC(=O)O[C@H]1C)C[C@H](O)[C@H]2C(=O)O [AMPHOTERICIN B] |  | 0.2 (≈ 0.216 µM) |  | 
31 | CC[N+](C)(CC)CC(O)COc1cc2oc3cc(OCC(O)C[N+](C)(CC)CC)c(OC)c(CC=C(C)C)c3c(=O)c2c(O)c1CC=C(C)C.[I-].[I-] (configuration not stated) | 12.5 | 6.25 | 2.9 to 5.7 | 
32 | COc1c(OCC(O)C[N+](C)(C)C)cc2oc3cc(OCC(O)C[N+](C)(C)C)c(CC=C(C)C)c(O)c3c(=O)c2c1CC=C(C)C.[I-].[I-] (configuration not stated) | 12.5 | 12.5 | 2.9 | 
33 | COc1c(OCC2CO2)cc2oc3cc(OCC4CO4)c(CC=C(C)C)c(O)c3c(=O)c2c1CC=C(C)C (configuration not stated) | > 50 | > 50 |  | 
34 | Clc1ccc(COC(Cn2ccnc2)c2ccc(Cl)cc2Cl)c(Cl)c1 (configuration not stated) [MICONAZOLE] |  | 0.39 (≈ 0.937 µM) |  | 
35 | COc1c(OCC(=O)N[C@@H](CCCNC(=N)N)C(N)=O)cc2oc3cc(OCC(=O)N[C@@H](CCCNC(=N)N)C(N)=O)c(CC=C(C)C)c(O)c3c(=O)c2c1CC=C(C)C | 6.25 (≈ 7.47 µM) | 6.25 (≈ 7.47 µM) | 20.5 | 
